Activity calls are given as the source filed them. The rule behind the calls is not given here.
Assays:
A549 [1] = test: Cell cycle arrest in synchronized human A549 cells assessed as accumulation at S phase after 48 hrs by propidium iodide staining-based flow cytometric analysis; type: functional
UACC-903 [2] = test: Cytotoxicity against human UACC-903 cells after 72 hrs by MTS assay; type: functional, cell-based; conditions: for IC50: UACC-903, 72 h
A549 [3] = test: Cell cycle arrest in synchronized human A549 cells assessed as accumulation at S phase at 0.5 uM after 48 hrs by propidium iodide staining-based flow cytometric analysis (reference value: 41.2 +/- 3.1%); type: functional
HT-29 [4] = test: Cytotoxicity against human HT-29 cells after 24 hrs by MTS assay; type: functional, cell-based; conditions: for IC50: HT-29, 24 h
HT-29 [5] = test: Cytotoxicity against human HT-29 cells by MTS assay; type: functional, cell-based; conditions: TDE = time-dependent effect
A549 [6] = test: Decrease in Cdk1 protein level in synchronized human A549 cells after 18 hrs by Western blot analysis; type: functional, cell-based
In short: (§1)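 A549 cells synchronized with nocodazole (0.5 μg/ml, 15 h), then treated with compound (0, 0.5, 1.0, 2.0, 5.0 μM; final DMSO 0.2%) for 18 h at 37 °C. RIPA lysates with protease inhibitors, 40 μg protein on 12% SDS-PAGE, probed with rabbit polyclonal anti-human CDK1 or cyclin B1, ECL detection, densitometry; three experiments on different passages.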

A549 [7] = test: Cell cycle arrest in synchronized human A549 cells assessed as accumulation at G1/G0 phase at 10 uM after 48 hrs by propidium iodide staining-based flow cytometric analysis (reference value: 40.6 +/- 4.6%); type: functional
A549 [8] = test: Cell cycle arrest in synchronized human A549 cells assessed as accumulation at G2/M phase at 2.5 uM after 48 hrs by propidium iodide staining-based flow cytometric analysis (reference value: 18.2 +/- 2.1%); type: functional
A549 [9] = test: Cell cycle arrest in synchronized human A549 cells assessed as accumulation at G1/G0 phase at 0.5 uM after 48 hrs by propidium iodide staining-based flow cytometric analysis (reference value: 40.6 +/- 4.6%); type: functional
HT-29 [10] = test: Cytotoxicity against human HT-29 cells after 72 hrs by MTS assay; type: functional, cell-based; conditions: for IC50: HT-29, 72 h
A549 [11] = test: Cell cycle arrest in synchronized human A549 cells assessed as accumulation at G2/M phase at 10 uM after 48 hrs by propidium iodide staining-based flow cytometric analysis (reference value: 18.2 +/- 2.1%); type: functional
A549 [12] = test: Cell cycle arrest in synchronized human A549 cells assessed as accumulation at S phase at 10 uM after 48 hrs by propidium iodide staining-based flow cytometric analysis (reference value: 41.2 +/- 3.1%); type: functional
A549 [13] = test: Cell cycle arrest in synchronized human A549 cells assessed as accumulation at S phase at 2.5 uM after 48 hrs by propidium iodide staining-based flow cytometric analysis (reference value: 41.2 +/- 3.1%); type: functional
A549 [14] = test: Cytotoxicity against human A549 cells after 24 hrs by MTS assay; type: functional, cell-based; conditions: for IC50: A549, 24 h
A549 [15] = test: Cytotoxicity against human A549 cells by MTS assay; type: functional, cell-based; conditions: TDE = time-dependent effect
A549 [16] = test: Cell cycle arrest in synchronized human A549 cells assessed as accumulation at G2/M phase at 0.5 uM after 48 hrs by propidium iodide staining-based flow cytometric analysis (reference value: 18.2 +/- 2.1%); type: functional
A549 [17] = test: Cytotoxicity against human A549 cells after 72 hrs by MTS assay; type: functional, cell-based; conditions: for IC50: A549, 72 h
A549 [18] = test: Decrease in cyclin B1 protein level in synchronized human A549 cells at 5 uM after 18 hrs by Western blot analysis; type: functional, cell-based; in short: as §1
A549 [19] = test: Decrease in cyclin B1 protein level in synchronized human A549 cells at 2 uM after 18 hrs by Western blot analysis; type: functional, cell-based; in short: as §1
A549 [20] = test: Decrease in Cdk1 protein level in synchronized human A549 cells at 5 uM after 18 hrs by Western blot analysis; type: functional, cell-based; in short: as §1
A549 [21] = test: Decrease in Cdk1 protein level in synchronized human A549 cells at 2 uM after 18 hrs by Western blot analysis; type: functional, cell-based; in short: as §1
UACC-903 [22] = test: Cytotoxicity against human UACC-903 cells after 24 hrs by MTS assay; type: functional, cell-based; conditions: for IC50: UACC-903, 24 h
A549 [23] = test: Cell cycle arrest in synchronized human A549 cells assessed as accumulation at G2/M phase after 48 hrs by propidium iodide staining-based flow cytometric analysis; type: functional
A549 [24] = test: Decrease in cyclin B1 protein level in synchronized human A549 cells after 18 hrs by Western blot analysis; type: functional, cell-based; in short: as §1
A549 [25] = test: Cell cycle arrest in synchronized human A549 cells assessed as accumulation at G1/G0 phase at 2.5 uM after 48 hrs by propidium iodide staining-based flow cytometric analysis (reference value: 40.6 +/- 4.6%); type: functional
UACC-903 [26] = test: Cytotoxicity against human UACC-903 cells by MTS assay; type: functional, cell-based; conditions: TDE = time-dependent effect

Structure (SMILES): C=CCc1cc(Br)c(O)c(-c2ccc(OC)c(CC=C)c2)c1
- Activity (A549 [1]): Dose-dependent effect
- growth inhibition (GI) (UACC-903 [2]): Dose-dependent effect
- IC50 (UACC-903 [2]): 1.29 µM
- Activity (A549 [3]): 32.8%
- growth inhibition (GI) (HT-29 [4]): Dose-dependent effect
- IC50 (HT-29 [4]): 3.99 µM
- growth inhibition (GI) (HT-29 [5]): tde
- Activity (A549 [6]): Dose-dependent effect
- Activity (A549 [7]): 76.4%
- Activity (A549 [8]): 6.3%
- Activity (A549 [9]): 55.8%
- growth inhibition (GI) (HT-29 [10]): Dose-dependent effect
- IC50 (HT-29 [10]): 1.87 µM
- Activity (A549 [11]): 3%
- Activity (A549 [12]): 20.7%
- Activity (A549 [13]): 30.6%
- growth inhibition (GI) (A549 [14]): Dose-dependent effect
- IC50 (A549 [14]): 1.73 µM
- growth inhibition (GI) (A549 [15]): tde
- Activity (A549 [16]): 11.4%
- growth inhibition (GI) (A549 [17]): Dose-dependent effect
- IC50 (A549 [17]): 1.04 µM
- Activity (A549 [18]): Active
- Activity (A549 [19]): Active
- Activity (A549 [20]): Active
- Activity (A549 [21]): Active
- growth inhibition (GI) (UACC-903 [22]): Dose-dependent effect
- IC50 (UACC-903 [22]): 2.98 µM
- Activity (A549 [23]): Dose-dependent effect
- Activity (A549 [24]): Dose-dependent effect
- Activity (A549 [25]): 63.1%
- growth inhibition (GI) (UACC-903 [26]): tde

Structure (SMILES): C=CCc1ccc(O)c(-c2ccc(OC)c(CC=C)c2)c1 [METHYLHONOKIOL]
- growth inhibition (GI) (UACC-903 [2]): Dose-dependent effect
- IC50 (UACC-903 [2]): 24.1 µM
- growth inhibition (GI) (HT-29 [4]): Dose-dependent effect
- IC50 (HT-29 [4]): 22.4 µM
- growth inhibition (GI) (HT-29 [5]): tde
- growth inhibition (GI) (HT-29 [10]): Dose-dependent effect
- IC50 (HT-29 [10]): 14.1 µM
- growth inhibition (GI) (A549 [14]): Dose-dependent effect
- IC50 (A549 [14]): 1.56 µM
- growth inhibition (GI) (A549 [15]): tde
- growth inhibition (GI) (A549 [17]): Dose-dependent effect
- IC50 (A549 [17]): 1.24 µM
- growth inhibition (GI) (UACC-903 [22]): Dose-dependent effect
- IC50 (UACC-903 [22]): 37.7 µM
- growth inhibition (GI) (UACC-903 [26]): tde

Structure (SMILES): C=CCc1cc(-c2ccc(OC)c(CC=C)c2)ccc1O
- Activity (A549 [1]): Dose-dependent effect
- growth inhibition (GI) (UACC-903 [2]): Dose-dependent effect
- IC50 (UACC-903 [2]): 1.39 µM
- Activity (A549 [3]): 23%
- growth inhibition (GI) (HT-29 [4]): Dose-dependent effect
- IC50 (HT-29 [4]): 3.19 µM
- growth inhibition (GI) (HT-29 [5]): tde
- Activity (A549 [6]): Dose-dependent effect
- Activity (A549 [7]): 82.8%
- Activity (A549 [8]): 4.2%
- Activity (A549 [9]): 69.8%
- growth inhibition (GI) (HT-29 [10]): Dose-dependent effect
- IC50 (HT-29 [10]): 2 µM
- Activity (A549 [11]): 2.8%
- Activity (A549 [12]): 14.3%
- Activity (A549 [13]): 20.2%
- growth inhibition (GI) (A549 [14]): Dose-dependent effect
- IC50 (A549 [14]): 2.47 µM
- growth inhibition (GI) (A549 [15]): tde
- Activity (A549 [16]): 7.2%
- growth inhibition (GI) (A549 [17]): Dose-dependent effect
- IC50 (A549 [17]): 1.99 µM
- Activity (A549 [18]): Active
- Activity (A549 [19]): Active
- Activity (A549 [20]): Active
- Activity (A549 [21]): Active
- growth inhibition (GI) (UACC-903 [22]): Dose-dependent effect
- IC50 (UACC-903 [22]): 3.05 µM
- Activity (A549 [23]): Dose-dependent effect
- Activity (A549 [24]): Dose-dependent effect
- Activity (A549 [25]): 75.7%
- growth inhibition (GI) (UACC-903 [26]): tde

Structure (SMILES): C=CCc1ccc(O)c(-c2cccc(CC=C)c2O)c1
- growth inhibition (GI) (UACC-903 [2]): Dose-dependent effect
- IC50 (UACC-903 [2]): 17.4 µM
- growth inhibition (GI) (HT-29 [4]): Dose-dependent effect
- IC50 (HT-29 [4]): 17.4 µM
- growth inhibition (GI) (HT-29 [5]): tde
- growth inhibition (GI) (HT-29 [10]): Dose-dependent effect
- IC50 (HT-29 [10]): 12.4 µM
- growth inhibition (GI) (A549 [14]): Dose-dependent effect
- IC50 (A549 [14]): 2.04 µM
- growth inhibition (GI) (A549 [15]): tde
- growth inhibition (GI) (A549 [17]): Dose-dependent effect
- IC50 (A549 [17]): 1.08 µM
- growth inhibition (GI) (UACC-903 [22]): Dose-dependent effect
- IC50 (UACC-903 [22]): 22.3 µM
- growth inhibition (GI) (UACC-903 [26]): tde

Structure (SMILES): C=CCc1cc(-c2cccc(CC=C)c2O)ccc1OC
- growth inhibition (GI) (UACC-903 [2]): Dose-dependent effect
- IC50 (UACC-903 [2]): 24.7 µM
- growth inhibition (GI) (HT-29 [4]): Dose-dependent effect
- IC50 (HT-29 [4]): 16.2 µM
- growth inhibition (GI) (HT-29 [5]): tde
- growth inhibition (GI) (HT-29 [10]): Dose-dependent effect
- IC50 (HT-29 [10]): 11.5 µM
- growth inhibition (GI) (A549 [14]): Dose-dependent effect
- IC50 (A549 [14]): 11.3 µM
- growth inhibition (GI) (A549 [15]): tde
- growth inhibition (GI) (A549 [17]): Dose-dependent effect
- IC50 (A549 [17]): 6.28 µM
- growth inhibition (GI) (UACC-903 [22]): Dose-dependent effect
- IC50 (UACC-903 [22]): 29 µM
- growth inhibition (GI) (UACC-903 [26]): tde

Structure (SMILES): C=CCc1cc(-c2ccc(OC)c(CC=C)c2)c(O)c(-c2ccc(OC)c(CC=C)c2)c1
- growth inhibition (GI) (UACC-903 [2]): Dose-dependent effect
- IC50 (UACC-903 [2]): 2.93 µM
- growth inhibition (GI) (HT-29 [4]): Dose-dependent effect
- IC50 (HT-29 [4]): 16.9 µM
- growth inhibition (GI) (HT-29 [5]): tde
- growth inhibition (GI) (HT-29 [10]): Dose-dependent effect
- IC50 (HT-29 [10]): 11.4 µM
- growth inhibition (GI) (A549 [14]): Dose-dependent effect
- IC50 (A549 [14]): 1.74 µM
- growth inhibition (GI) (A549 [15]): tde
- growth inhibition (GI) (A549 [17]): Dose-dependent effect
- IC50 (A549 [17]): 1.25 µM
- growth inhibition (GI) (UACC-903 [22]): Dose-dependent effect
- IC50 (UACC-903 [22]): 3.94 µM
- growth inhibition (GI) (UACC-903 [26]): tde

Structure (SMILES): C=CCc1ccc(O)c(-c2ccc(O)c(CC=C)c2)c1 [HONOKIOL]
- growth inhibition (GI) (UACC-903 [2]): Dose-dependent effect
- IC50 (UACC-903 [2]): 5.1 µM
- Activity (A549 [3]): 37.9%
- growth inhibition (GI) (HT-29 [4]): Dose-dependent effect
- IC50 (HT-29 [4]): 23.9 µM
- growth inhibition (GI) (HT-29 [5]): tde
- Activity (A549 [6]): Dose-dependent effect
- Activity (A549 [7]): 72.9%
- Activity (A549 [8]): 10.8%
- Activity (A549 [9]): 50.5%
- growth inhibition (GI) (HT-29 [10]): Dose-dependent effect
- IC50 (HT-29 [10]): 13.2 µM
- Activity (A549 [11]): 5.4%
- Activity (A549 [12]): 21.7%
- Activity (A549 [13]): 28.1%
- growth inhibition (GI) (A549 [14]): Dose-dependent effect
- IC50 (A549 [14]): 12.5 µM
- growth inhibition (GI) (A549 [15]): tde
- Activity (A549 [16]): 11.6%
- growth inhibition (GI) (A549 [17]): Dose-dependent effect
- IC50 (A549 [17]): 7.75 µM
- growth inhibition (GI) (UACC-903 [22]): Dose-dependent effect
- IC50 (UACC-903 [22]): 7.45 µM
- Activity (A549 [24]): Dose-dependent effect
- Activity (A549 [25]): 61.1%
- growth inhibition (GI) (UACC-903 [26]): tde
